High-throughput results from PubChem.
MrgX1 ag = activates human MrgX1 receptor signaling | 0.44% of 310,000 active | MrgX1-HEK293 cells, Fluo-4 calcium fluorescence, agonist mode; hits give high values | AID 588627 | B-score at 10 µM | Q96LB2;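 active = calcium response B-score plate-corrected fluorescence ratio at least 3 library SD, with starting fluorescence B-score inside 5 SD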
Target sequence (Q96LB2 whole entry, looked up): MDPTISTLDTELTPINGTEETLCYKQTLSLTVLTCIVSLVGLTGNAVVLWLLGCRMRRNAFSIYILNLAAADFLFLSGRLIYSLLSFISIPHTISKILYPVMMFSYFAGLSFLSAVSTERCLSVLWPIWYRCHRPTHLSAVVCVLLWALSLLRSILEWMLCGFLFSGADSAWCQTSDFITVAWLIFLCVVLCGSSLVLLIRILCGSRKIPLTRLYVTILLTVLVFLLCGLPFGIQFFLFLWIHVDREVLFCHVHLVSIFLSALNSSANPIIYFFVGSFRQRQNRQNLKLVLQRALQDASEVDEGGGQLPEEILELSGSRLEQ
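Test system: Stable human MrgX1 HEK293 cell line | Schedule: Overnight plating before 1 h dye loading | Read-out basis: Baseline-normalised fluorescence change ratio, B-scored | Detection: Kinetic calcium dye fluorescence, Fluo-4 NW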
RGS4 pot = RGS4 potentiation or activation; HEK293 M3R/inducible RGS4, carbachol calcium flux Fluo4; hits give low values; AID 463111; B-score at 10 µM; 0.92% of 310,000 active;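 active = B-score of the integrated calcium signal more than 4 SD below the library mean, with starting fluorescence not abnormally high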;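 also: negative B-score means reduced calcium response which marks RGS4 activation or potentiation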
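test system = HEK293 cells with stable M3R and inducible RGS4 | schedule = recording 10 s baseline at 1 Hz, 100 s post-agonist | technique = Fluo4-AM (2 µM) calcium-flux fluorescence, kinetic read | measure = Agonist-evoked peak-minus-minimum fluorescence over baseline, integrated ratio, B score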
MrgX1 PAM = human MrgX1 positive allosteric modulation, primary screen | B-score at 10 µM | AID 588675 | Q96LB2 | 0.63% of 310,000 active | MrgX1-HEK293, Fluo-4 calcium flux, FDSS; hits give high values;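 active = plate-corrected calcium response at least 3 library SD above typical, normal starting fluorescence, not activating the receptor alone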;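 also: compound read alongside a low EC10 to EC30 dose of BAM8-22 agonist; peak minus trough fluorescence over baseline measured at the second addition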
MrgX1 antag = blocks BAM8-22 activation of human MrgX1 receptor; Q96LB2; MRGX1-HEK293 calcium flux, Fluo-4, BAM8-22 antagonism; hits give low values; B-score at 10 µM; 1.3% of 310,000 active; AID 588676;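 active = calcium-response B-score plate-corrected more than 3 library SD below zero, starting fluorescence within 5 deviations, no agonist response on first addition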;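 also: peak minus trough fluorescence over baseline after final BAM8-22 challenge near maximal dose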
RGS4 block = human RGS4 inhibition; P49798; 0.45% of 310,000 active; B-score at 10 µM; HEK293 M3R/RGS4 inducible, Fluo-4 calcium flux; hits give high values; triggered by carbachol at its EC20;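 active = B-score, a plate-corrected calcium signal, over three deviations above library mean, with baseline fluorescence within five deviations of library mean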;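 also: RGS4 expression induced by doxycycline in cells with stable M3 receptor; B-score is computed from the integrated fluorescence ratio over baseline after carbachol; higher B-score means a larger calcium signal and so more RGS4 inhibition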
Target sequence (P49798 whole entry, looked up): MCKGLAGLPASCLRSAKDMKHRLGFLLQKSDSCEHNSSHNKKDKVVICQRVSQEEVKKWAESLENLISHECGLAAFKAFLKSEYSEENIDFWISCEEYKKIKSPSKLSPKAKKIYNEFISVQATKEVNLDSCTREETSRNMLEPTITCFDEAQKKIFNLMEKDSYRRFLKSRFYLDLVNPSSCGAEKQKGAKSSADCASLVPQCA
* hit, by the source's call; i = inactive; x = not tested or not shown. Rows were chosen to be rich in hits. Some 3.5% of all compounds tested hit in one or more screens of this group.

SMILES	MrgX1 ag	RGS4 pot	MrgX1 PAM	MrgX1 antag	RGS4 block
N#Cc1ccc(S(=O)(=O)NC2CC2)cc1	i	i	i	i	i
CCC(C)Nc1nc(N)c([N+](=O)[O-])c(NCCO)n1 (stereo unspecified)	i	i	17*	i	i
Cc1ccnc(N2CCC(C(=O)Nc3ccc(Oc4ccccc4)cc3)CC2)n1	i	i	i	i	i
N/C(Cn1cncn1)=N\NC(=O)c1ccc(Cl)cc1Cl	i	i	i	-4.5*	i
Cc1ncc(C[n+]2csc(CCOC(=O)CC34CC5CC(CC(C5)C3)C4)c2C)c(N)n1	i	i	i	i	i
CCC(CC)C1=NN2C(=N)/C(=C\c3cc(C)n(-c4cccc(C)c4)c3C)C(=O)N=C2S1	i	-7.6*	i	i	i
CCc1occc(=O)c1Oc1cc(NN2CCCCC2)c([N+](=O)[O-])cc1[N+](=O)[O-]	i	-8.2*	i	i	i
COC(=O)C1=NNC2C(=O)N(c3ccc(C)cc3)C(=O)C12 (stereo unspecified)	i	i	i	i	i
CCN(Cc1ccccc1)S(=O)(=O)c1ccc(C(=O)N(CCCN(C)C)c2nc3cc4c(cc3s2)OCO4)cc1	i	-7.5*	i	i	i
C=CCOc1cccc(C2/C(=C(/O)c3ccc(Cl)cc3)C(=O)C(=O)N2CCN2CCOCC2)c1 (stereo unspecified)	i	i	i	-5*	i
CCOc1ccc(N(C)S(=O)(=O)c2cc(-c3cc(C)no3)ccc2C(C)C)cc1	i	i	i	-4.8*	i
O=C1NN(c2ccc(F)cc2)C(=O)/C1=C/c1cccs1	30*	i	i	i	i
COc1cc(/C=N/NC(=O)c2cc(-c3c(C)nn(-c4ccccc4)c3C)n[nH]2)ccc1O	i	i	i	i	i
COc1ccc(/C=C/C(=O)NCC(=O)N/N=C(/C)c2ccc(Cl)cc2)cc1	i	i	i	i	i
NS(=O)(=O)c1ccc(Sc2ccc3ccccc3c2)nc1	i	i	i	i	i
Cc1cc(C)c2nc(SCC(=O)NNC(=O)c3ccco3)c(C)cc2c1	i	i	i	i	i
COc1ccc(C(=O)NCCS(=O)(=O)NC2CCCC2)cc1	i	i	i	i	i
O=[N+]([O-])c1ccc(Cl)c2c1C1C=CCC1C(c1ccccn1)N2 (stereo unspecified)	i	i	i	-5.6*	i
CC1(C)C=Cc2cc(-c3coc4cc(O)cc(O)c4c3=O)cc(O)c2O1	i	i	i	-5.3*	i
COc1ccc(C(=O)Nc2c(N)nc(SCC(=O)Nc3ccc(NC(C)=O)cc3)[nH]c2=O)cc1	i	i	i	-4.9*	i
CCOCCCNC(=O)CN1C(=O)c2ccccc2Sc2ncccc21	i	i	i	i	i
COc1cc(/C=C2\SC(=S)N(N(C)c3ccccc3)C2=O)ccc1O	34*	i	i	i	i
Cc1ccc(SCC(=O)OCC(=O)N(C)CC(=O)Nc2ccccc2Cl)cc1C	i	i	i	i	i
N=C(N)SCc1cn(-c2ccccc2)nc1-c1ccc(Br)cc1	x	-7.5*	x	x	i
CCCCN(CCCNC(=O)c1c(C)cc(=O)oc1C)c1ccccc1	i	i	i	-7.9*	i
SMILES	MrgX1 ag	RGS4 pot	MrgX1 PAM	MrgX1 antag	RGS4 block
O=C(c1cc(-c2ccccc2)nc2ccccc12)N1CCOCC1	i	i	i	i	i
CC(=O)N1CCN(Cc2nc(C(c3ccccc3)c3ccccc3)no2)CC1	i	-7.5*	i	i	i
CCCCCCCCCCCC(=O)c1c(O)cccc1O	i	-9.2*	i	i	i
CCCCc1cc(=O)oc2cc(OCC(=O)NCc3ccccn3)c(Cl)cc12	i	i	i	i	i
N#Cc1c(N(CCO)CCO)nc(N)c2c(N)nc3c(c12)CC(=O)N3Cc1cccs1	i	i	i	-4.5*	i
Cc1ccc(S(=O)(=O)NCc2ccccc2)cc1C(=O)NCC(C)(C)N1CCOCC1	i	i	i	i	i
Cc1ccc2nc(Cl)c3nnnn3c2c1	i	i	8.7*	i	i
Cc1ccc(OCC(=O)NNC(=O)CCc2ccccc2)c(Br)c1	i	i	i	i	i
CCC1=NN2C(=N)/C(=C/c3cc(C)n(Cc4ccccc4)c3C)C(=O)N=C2S1	i	i	i	i	i
C=CCNC(=O)C(C#N)c1nc2ccccc2nc1N1CCCCCC1 (stereo unspecified)	i	i	7.7*	i	i
O=C(Nc1nnc(-c2ccccn2)o1)c1cccc(Cl)c1	i	i	i	i	i
O=C1CCCC(=O)N1c1ccc(NCCOCCO)c([N+](=O)[O-])c1	i	i	i	i	i
O=c1c2ccccc2nc(/C=C/c2c[nH]c3ccccc23)n1CCO	i	-7.4*	i	i	i
CCC1=NN2C(=N)/C(=C\c3ccc(OCCOc4ccc(NC(C)=O)cc4)cc3)C(=O)N=C2S1	i	i	11*	i	i
O=C(NCCc1ccccc1)NC(Cc1ccccc1)C(=O)O (stereo unspecified)	i	i	i	i	i
Cc1ccc(C(C(=O)NC2CCCC2)N(Cc2ccccc2)C(=O)c2csnn2)o1 (stereo unspecified)	i	i	i	i	i
COc1ccc(NC(=O)c2sc3nc(C)nc(N4CCN(c5ccccn5)CC4)c3c2C)cc1Cl	i	i	i	i	i
Cc1cc(-n2cccn2)ccc1CN1CCN(C2CCCC2)C(CCO)C1 (stereo unspecified)	i	i	i	i	i
Cn1cc2cc(NC(N)=S)ccc2n1	i	i	i	i	i
COc1cccc(C2=CC(c3ccccc3)n3ncnc3N2)c1 (stereo unspecified)	i	i	15*	i	i
Cc1cc(=O)[nH]c(SCC(=O)N2CCN(S(=O)(=O)c3ccccc3)C2)n1	i	i	i	i	i
CCc1ccc([C@@H]2CC=C(C(=O)O)[C@H](c3ccccc3F)N2S(=O)(=O)c2ccc(C)cc2)cc1	i	x	6.8*	i	x
COc1cc(C2C(C(=O)c3ccc(C)o3)=C(O)C(=O)N2CCN2CCOCC2)ccc1OCCC(C)C (stereo unspecified)	x	i	x	x	i
CNC(=O)c1ccc(-c2sc3nc(N4CCOCC4)c4c(c3c2N)CCCC4)o1	i	i	12*	i	i
O=[N+]([O-])c1cc([N+](=O)[O-])c(Oc2cccc(Cl)c2Cl)cc1NN1CCCCC1	i	-8.2*	i	i	i
